These results are taken from PubChem BioAssay.

The nature of assay [1]: thallium flux activation in parental CHO cells, counter-screen for KCNQ1 potentiator project (AID 493006;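 active = duplicate-averaged activation above buffer control mean plus 5 SD of those controls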). The conditions noted are these: parental CHO-K1 cells, FluxOR thallium flux, at 10 µM; stronger effect = higher value. The gist of the method: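 Assay system: Untransfected host CHO-K1 cells with FluxOR thallium dye | Probe or stimulus: Potassium/thallium depolarization pulse | Schedule: Overnight 37 °C plating, 90 min RT dye, 20 min compound | Detection: Kinetic thallium-flux fluorescence | Read-out: Max-minus-min fluorescence over baseline, percent of buffer-to-R-L3 span | Benchmarks: Low control buffer, high control R-L3 activator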

The target of assay [2] is Potassium voltage-gated channel subfamily KQT member 1 (Homo sapiens) (UniProt P51787). The assay is described as follows: KCNQ1 potassium channel potentiators, confirmation, FluxOR thallium flux, CHO cells, duplicates (AID 493007).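 As to outcome: cells depolarized by a potassium plus thallium sulfate stimulus after compound.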 The conditions noted are these: KCNQ1 cell line, FluxOR thallium flux fluorescence, at 10 µM; stronger effect = higher value, % of reference activator effect, buffer zero. The gist of the method:
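Material: KCNQ1-expressing CHO cell line; Incubation: FluxOR dye loading 90 min, compound exposure 20 min, room temperature; Detection: FluxOR Tl+ flux fluorescence, 10 s baseline plus 110 s recording; Read-out: percent activation between buffer and R-L3 responses; Control set: buffer-only wells as 0% and R-L3 activator as 100%; Replication: duplicate wells per compound.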

Assay [3] concerns the target Potassium voltage-gated channel subfamily KQT member 2 (Rattus norvegicus) (UniProt O88943). Description: rat KCNQ2 channel potentiation, selectivity assay for KCNQ1 potentiator project, KCNQ2-CHO-K1 cells (AID 493009;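 active = mean duplicate potentiation above the buffer control mean plus 5 SD of buffer wells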;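 also: assay conditions were tuned for KCNQ1 rather than KCNQ2 modulators; signal is max minus min fluorescence divided by baseline after thallium stimulus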). The conditions noted are these: FluxOR thallium flux fluorescence, at 10 µM; stronger effect = higher value, scaled: buffer 0, activator control 100.
The target in assay [4] is Potassium voltage-gated channel subfamily KQT member 1 (Homo sapiens) (UniProt P51787). Description: KCNQ1 channel current potentiators, confirmation, orthogonal assay for KCNQ1 potentiator project, IonWorks patch clamp, KCNQ1-CHO cells (AID 493184;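 active = current rise at least 3 SD above the untreated control mean in each of two repeat wells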). The conditions noted are these: automated patch clamp current, at 10 µM; stronger effect = higher value. The gist of the method:
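assay system = KCNQ1-expressing CHO cells | medium = external bath solution at pH 7.4 | probe or stimulus = 2,000 ms depolarization, -90 to +40 mV | compound dosing = 10 µM final, single point | measured by = automated voltage clamp, amphotericin B perforated patch | measure = percent current increase versus pre-compound level | replication = duplicates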

The target of assay [5] is Potassium voltage-gated channel subfamily E member 1 (Homo sapiens) + Potassium voltage-gated channel subfamily KQT member 1 (Homo sapiens) (UniProt P15382+P51787). The assay is described as follows: KCNQ1/KCNE1 complex potentiators, confirmation, selectivity assay for KCNQ1 potentiator project, thallium flux, CHO-K1 KCNQ1/E1 cells (AID 493186;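 active = mean duplicate activation above the buffer control mean plus 5 SD of those controls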). The conditions noted are these: FluxOR thallium flux, at 10 µM; stronger effect = higher value. The essentials: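 Test system – CHO-K1 cells with KCNQ1/E1 · Measured by – FluxOR Tl+ flux fluorescence, kinetic read · Controls – buffer low control, R-L3 high control · Times – dye 90 min, compound 20 min, room temperature · Replication – duplicate wells per compound · Doses – one test concentration · Evaluation – fluorescence rise relative to baseline, as percent of R-L3 response above buffer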
Chain of Potassium voltage-gated channel subfamily E member 1 (Homo sapiens) + Potassium voltage-gated channel subfamily KQT member 1 (Homo sapiens) (P51787 whole entry, looked up): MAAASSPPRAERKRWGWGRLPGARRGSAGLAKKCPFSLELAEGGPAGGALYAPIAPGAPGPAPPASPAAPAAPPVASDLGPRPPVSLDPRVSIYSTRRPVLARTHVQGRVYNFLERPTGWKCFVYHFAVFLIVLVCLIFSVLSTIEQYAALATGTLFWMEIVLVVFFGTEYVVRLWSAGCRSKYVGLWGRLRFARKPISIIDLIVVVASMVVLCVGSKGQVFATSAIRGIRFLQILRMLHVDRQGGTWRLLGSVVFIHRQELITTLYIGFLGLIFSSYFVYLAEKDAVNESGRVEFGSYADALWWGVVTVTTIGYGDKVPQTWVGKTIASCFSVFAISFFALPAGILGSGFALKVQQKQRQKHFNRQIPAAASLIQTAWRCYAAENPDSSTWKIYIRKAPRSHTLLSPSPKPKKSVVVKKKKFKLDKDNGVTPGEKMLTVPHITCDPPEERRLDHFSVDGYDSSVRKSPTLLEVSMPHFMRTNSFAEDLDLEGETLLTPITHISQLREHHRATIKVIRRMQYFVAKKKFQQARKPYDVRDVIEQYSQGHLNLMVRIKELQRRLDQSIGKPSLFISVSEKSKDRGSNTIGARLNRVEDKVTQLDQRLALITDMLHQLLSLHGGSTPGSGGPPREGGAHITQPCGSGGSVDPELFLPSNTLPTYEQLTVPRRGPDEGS

Activity calls are given as the source filed them.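 The calls were made as follows, unless noted: active = potentiation averaged over duplicate wells exceeding buffer-only control mean by more than 3 SD; inactive = the rest.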

Chain of Potassium voltage-gated channel subfamily KQT member 1 (Homo sapiens) (P51787 whole entry, looked up): as above
Chain of Potassium voltage-gated channel subfamily KQT member 2 (Rattus norvegicus) (O88943 whole entry, looked up): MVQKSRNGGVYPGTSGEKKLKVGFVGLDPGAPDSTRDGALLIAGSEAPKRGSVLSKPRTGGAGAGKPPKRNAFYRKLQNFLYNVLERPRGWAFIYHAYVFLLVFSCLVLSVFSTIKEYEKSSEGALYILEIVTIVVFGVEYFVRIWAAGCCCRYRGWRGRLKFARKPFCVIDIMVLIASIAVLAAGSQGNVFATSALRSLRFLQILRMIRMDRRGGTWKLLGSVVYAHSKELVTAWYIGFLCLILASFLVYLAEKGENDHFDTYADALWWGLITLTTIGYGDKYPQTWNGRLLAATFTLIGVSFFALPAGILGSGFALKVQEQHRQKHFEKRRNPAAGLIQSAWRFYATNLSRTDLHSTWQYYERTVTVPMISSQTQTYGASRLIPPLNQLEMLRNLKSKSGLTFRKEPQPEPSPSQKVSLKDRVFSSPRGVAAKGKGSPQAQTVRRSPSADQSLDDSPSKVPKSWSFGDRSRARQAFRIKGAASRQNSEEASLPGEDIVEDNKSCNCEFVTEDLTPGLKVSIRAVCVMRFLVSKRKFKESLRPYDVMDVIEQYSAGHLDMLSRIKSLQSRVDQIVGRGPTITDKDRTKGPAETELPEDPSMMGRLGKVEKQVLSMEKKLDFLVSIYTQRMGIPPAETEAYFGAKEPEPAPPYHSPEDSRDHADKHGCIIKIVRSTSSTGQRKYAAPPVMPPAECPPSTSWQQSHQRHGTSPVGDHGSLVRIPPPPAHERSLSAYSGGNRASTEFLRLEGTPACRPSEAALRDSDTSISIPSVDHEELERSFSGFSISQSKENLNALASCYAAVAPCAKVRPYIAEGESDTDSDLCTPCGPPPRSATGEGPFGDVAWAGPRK

Turning to `O=C(NC(=S)N1CCCc2ccccc21)c1ccc([N+](=O)[O-])cc1`, in assay [1], the activation is 202% (active). The potentiation in assay [2] was 82% (active); in assay [3], 247% (active). For the same compound, in assay [4], the result was inactive.
In the same order, the values of `C=CCn1c(O)c(N=NC(=S)Nc2ccccc2F)c2ccccc21` are 352% (active), 212% (active), 416% (active) and “inactive”.
Turning to `CC(C)CCn1c(=S)[nH]c2ncccc2c1=O`, the activation in assay [1] was 152% (active). Further, the result in assay [2], in assay [3] and in assay [4] was inactive.
Turning to `CCCCN1C=CC(=C2C(=O)c3ccccc3C2=O)C=C1`, the outcome in assay [1], in assay [2], in assay [3] and in assay [4] was inactive.
`S=c1[nH]cnc2scc(-c3ccc(Br)cc3)c12`: the result in assay [1], in assay [4] and in assay [5] was inactive. The potentiation was 32.5% (active) in assay [2] and 147% (active) in assay [3].
`COC(=O)C1=C(C)N(c2ccc(F)c(Cl)c2)C(=O)C1`: the result in assay [1], in assay [2], in assay [3], in assay [4] and in assay [5] was inactive.
`CC(C)(C)c1ccc(OCC(=O)NNC(=S)NC(=O)c2ccco2)c(Br)c1`: the activation in assay [1] is 150% (active). Also, the potentiation is 89.5% (active) in assay [2] and 254% (active) in assay [3]. The result in assay [4] was inactive.
With `C/C(=N\Nc1nc2ccccc2s1)c1ccc(Br)s1`, the result in assay [1], in assay [2], in assay [3], in assay [4] and in assay [5] was inactive.
On to `O=C(NC(=S)NCCc1ccccc1)c1ccco1`, for which the outcome in assay [1], in assay [2], in assay [3], in assay [4] and in assay [5] was inactive.
Take `CCOC(=O)c1ccc(N2C(=O)C3ON(c4ccccc4)C(c4ccco4)C3C2=O)cc1` (stereo not given): the outcome in assay [1], in assay [2], in assay [3], in assay [4] and in assay [5] was inactive.
With `COc1nccnc1NS(=O)(=O)c1ccc(NC(=S)NC(=O)c2ccccc2F)cc1`, the outcome in assay [1], in assay [2], in assay [3], in assay [4] and in assay [5] was inactive.
`O=C(Nc1nnc(-c2ccco2)o1)c1ccc(Cl)cc1`: the outcome in assay [1], in assay [2], in assay [4] and in assay [5] was inactive. The potentiation in assay [3] is 148% (active).
Turning to `Oc1ccc(Br)cc1C=Nc1ccc(Cl)cc1`, the outcome in assay [1], in assay [2], in assay [3], in assay [4] and in assay [5] was inactive.
For `CCN(CC)CCNc1ncnc2c1sc1nc(N3CCCC3)c3c(c12)CC(C)(C)OC3`, the result in assay [1], in assay [2], in assay [3], in assay [4] and in assay [5] was inactive.
Take `COc1ccc(C2(C)CC(C)(C)Nc3ccccc32)cc1` (stereo not given): the outcome in assay [1], in assay [3], in assay [4] and in assay [5] was inactive. Moreover, the potentiation in assay [2] is 68.5% (active).
Consider `Cc1ccc(NC(=O)Nc2ccc3c(c2)CCC3)cc1`, for which the result in assay [1], in assay [2], in assay [3], in assay [4] and in assay [5] was inactive.
Take `COc1ccc(C(=O)/C=C/C(=O)N(CC(=O)NC2CCCCC2)Cc2cccs2)c(O)c1`: the outcome in assay [1], in assay [2], in assay [3], in assay [4] and in assay [5] was inactive.
For `COc1ccc(-c2csc(NC(=S)NC(=O)c3ccco3)n2)cc1Br`, the outcome in assay [1], in assay [3], in assay [4] and in assay [5] was inactive. Also, the potentiation in assay [2] was 25% (active).
In the case of `COC(=O)c1sccc1NS(=O)(=O)c1ccc(F)cc1F`, the outcome in assay [1], in assay [2], in assay [3], in assay [4] and in assay [5] was inactive.
As to `CN1C(=O)c2ccc(NC(=O)c3c(F)c(F)c(F)c(F)c3F)cc2C1=O`, the outcome in assay [1], in assay [3], in assay [4] and in assay [5] was inactive. In assay [2], the potentiation was 25.5% (active).
Consider `Cc1nc(=S)c2c([nH]1)-c1ccccc1CC21CCCCC1`, for which the outcome in assay [1], in assay [4] and in assay [5] was inactive. The potentiation is 84.5% (active) in assay [2] and 180% (active) in assay [3].
As to `O=C(N1CCCCC1)N1CCN(C(=O)N2CCCCC2)CC1`, the result in assay [1], in assay [3], in assay [4] and in assay [5] was inactive. In assay [2], the potentiation is 19% (active).
As to `CCN(CC)CCCNC(=O)c1c(O)c2cc(F)cc3c2n(c1=O)C(C)CC3` (stereo not given), the outcome in assay [1], in assay [2], in assay [3], in assay [4] and in assay [5] was inactive.
Turning to `COc1ccc(C2c3ccc4ccccc4c3Oc3ncn(CCN4CCOCC4)c(=N)c32)cc1OC` (stereo not given), the outcome in assay [1], in assay [2], in assay [3], in assay [4] and in assay [5] was inactive.
As for `NC(=Nc1ccc(Cl)cc1)c1ccccc1`, the outcome in assay [1], in assay [2], in assay [3], in assay [4] and in assay [5] was inactive.
In the case of `COc1cc(C(=O)Nc2ccc3c(c2)nc(C)n3C)cc(OC)c1OC`, the result in assay [1], in assay [2], in assay [3], in assay [4] and in assay [5] was inactive.
In the case of `CCOC(=O)C(C(=O)OCC)C(C(=O)OCC)N1CCOCC1` (stereo not given), the outcome in assay [1], in assay [2], in assay [4] and in assay [5] was inactive. The potentiation in assay [3] is 171% (active).
For `Cc1cccc2sc(N(CCCN(C)C)C(=O)c3ccc4ncsc4c3)nc12`, the result in assay [1], in assay [2], in assay [3], in assay [4] and in assay [5] was inactive.
